Source: PubChem
STAT1 activator = activators of IFN-gamma induced STAT1 signaling | NIH 3T3 STAT1-luciferase reporter, luminescence; 100% = IFN-gamma alone, no compound | activation (% of control), % at 5.5 µM | actives 2.6% (n = 200,000) | AID 932;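 active = activation above the screen-wide mean activation plus 3 SD, cut at about 130% in these data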
STAT3 act = STAT3 signaling activation. U3A cells, IL-6 STAT3-luciferase reporter, luminescence; 100% = signal with IL-6 EC80 alone. activation (% of control), % at 5.6 µM. actives 0.91% (n = 190,000). AID 871;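 active = activation above the screen-wide mean of compound activation plus 3 SD, cut at about 130% in these data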
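Assay system – human STAT1-deficient U3A cells with stable STAT3-luciferase reporter · Also added – IL-6 (33 ng/mL) · Schedule – compound 1 h, then IL-6 6 h at 37 °C · Technique – reporter luminescence signal · Evaluation – % activation versus median of IL-6-stimulated wells · Benchmarks – IL-6-only wells as 100% reference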
STAT3 inh-1 = inhibitors of IL-6 induced STAT3 signaling; U3A cells, IL-6 STAT3-luciferase reporter, luminescence; host cell line lacks STAT1; inhibition, % at 5.5 µM; actives 0.89% (n = 190,000);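 active = inhibition above the mean inhibition across all screened compounds plus 3 SD, cut at about 44% in these data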
APP 5'UTR act = activates APP 5'UTR luciferase reporter; actives 1% (n = 190,000); AID 1276; SH-SY5Y APP 5'UTR luciferase reporter, luminescence; zero percent = DMSO vehicle wells; activation, % at 2 µM;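 active = activation above a set limit, based on mean plus 3 SD of controls, cut at about 140% in these data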
NF-kB neuron act = raises NF-kB expression in human neuronal cells; NF-kB reporter expression; active compounds read high; fold change at 12.5 µM; actives 1.6% (n = 190,000); in the data active = fold change above about 3.3
STAT1 inh = reduces IFN-gamma driven STAT1 reporter signal; NIH 3T3 STAT1-luciferase reporter, luminescence; inhibition, % at 5.5 µM; actives 0.35% (n = 200,000); AID 920;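 active = inhibition above a set limit, the mean inhibition across all tested compounds plus 3 SD, cut at about 34% in these data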
STAT3 inh-2 = STAT3 inhibition, confirmation assay; shares compounds with STAT3 inh-1; U3A cells, IL-6 STAT3 luciferase reporter, luminescence; cell line lacks STAT1; inhibition, % at 5.7 µM; actives 45% (n = 1,200); AID 1265;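 active = inhibition above the hit cutoff computed for the primary STAT3 screen, cut at about 44% in these data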
NFkB inh STAT3ct = inhibits NF-kappaB, counter-screen to STAT3 inhibitors. AID 1308. shares compounds with STAT3 inh-1. HEK293T NF-kB luciferase reporter, TNF-alpha induced. inhibition, % at 5.7 µM. actives 36% (n = 1,200);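 active = inhibition above the mean of solvent-only control wells plus 3 SD, cutoff set per campaign, cut at about 13% in these data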
STAT1 inh 2 = STAT1 inhibition in STAT3 inhibitor counter-screen; shares compounds with STAT3 inh-1; NIH 3T3 STAT1-luciferase reporter, IFN-gamma induced, luminescence; inhibition, % at 5.7 µM; actives 27% (n = 1,200); AID 1317;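 active = inhibition above the mean plus 3 SD of solvent-only control wells, limit set per screening run, cut at about 16% in these data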
Large screens that a line does not name were inactive (follow-up assays come after a bar, where shown). An excerpt weighted towards active compounds, which were near 4.9% of everything screened.

CC(C)OCCCNc1ncnc2c1[nH]c1ccccc12	STAT3 inh-1 66 | STAT3 inh-2 62 | NFkB inh STAT3ct 18 | STAT1 inh 2 32
COc1ccc(S(=O)(=O)Nc2ccccc2OC)cc1NC(=O)c1cc2ccccc2oc1=O	none
CCC(=O)Nc1ccc(C(=O)NNC(=O)COc2cccc(C)c2)cc1	none
COc1ccc(N(CC(=O)Nc2ccccc2C(=O)O)S(=O)(=O)c2ccc(C)c([N+](=O)[O-])c2)cc1	none
CCC(=O)c1ccc(OCC(O)Cn2c(C)nc3ccccc32)cc1 (stereo not drawn)	STAT3 inh-1 64 | STAT3 inh-2 53 | NFkB inh STAT3ct 14 | STAT1 inh 2 20
N#Cc1c(-c2ccc(F)cc2)ccnc1N1CCOCC1	none
N=C1SCC(=O)N1c1ncc(Cc2ccc(F)cc2)s1	none
Cc1cc(-c2cn3ccccc3n2)c(C)n1-c1ccccc1	STAT3 inh-1 57.6, APP 5'UTR act 175.9 | STAT3 inh-2 inactive | NFkB inh STAT3ct inactive | STAT1 inh 2 inactive
O=C(N/N=C/c1ccc2ncccc2c1)c1ccco1	STAT3 inh-1 67.4 | STAT3 inh-2 inactive | NFkB inh STAT3ct inactive | STAT1 inh 2 inactive
O=C(Nc1nc(-c2ccccc2)cs1)c1ccc(N2CCOCC2)c([N+](=O)[O-])c1	STAT3 inh-1 72 | STAT3 inh-2 77 | NFkB inh STAT3ct 23 | STAT1 inh 2 16
Cc1ccsc1/C=C/c1ccc2ccccc2n1	STAT3 inh-1 46, APP 5'UTR act 177, NF-kB neuron act 5 | STAT3 inh-2 46 | NFkB inh STAT3ct 20 | STAT1 inh 2 inactive
COc1ccccc1NC(=O)c1csc2c1CCCC2	none
CCOc1ccc(C(=O)Nc2cc(C)on2)cc1	STAT3 inh-1 46.0, NF-kB neuron act 3.59 | STAT3 inh-2 inactive | NFkB inh STAT3ct inactive | STAT1 inh 2 inactive
O=C(Nc1ccccc1)Nc1ccc(C(=O)N2CCCC2)cc1	STAT3 inh-1 44.9, APP 5'UTR act 185.9 | STAT3 inh-2 inactive | NFkB inh STAT3ct inactive | STAT1 inh 2 inactive
CSCCC(NC(C)=O)C(=O)Oc1ccc2c3c(c(=O)oc2c1)CCCC3 (stereo not drawn)	none
O=C(Nc1ccccc1)Nc1ncc([N+](=O)[O-])s1	STAT3 inh-1 54, NF-kB neuron act 4.1 | STAT3 inh-2 inactive | NFkB inh STAT3ct inactive | STAT1 inh 2 inactive
Cc1cc(F)ccc1NCC(=O)Nc1ccccc1Br	none
COc1cc(OC)cc(C(=O)Nc2ccc(-c3nc4ccccc4o3)cc2)c1	STAT3 inh-1 46 | STAT3 inh-2 45 | NFkB inh STAT3ct inactive | STAT1 inh 2 inactive
O=C(NCCC1=CCCCC1)c1ccc(Cl)cc1	STAT3 inh-1 47, APP 5'UTR act 228, NF-kB neuron act 5.5 | STAT3 inh-2 inactive | NFkB inh STAT3ct inactive | STAT1 inh 2 inactive
Brc1ccccc1OCCOc1cccc2cccnc12	none
C=CC[n+]1c(/C=C2\C=Cc3cc(C)ccc3N2CC)ccc2ccccc21	STAT3 inh-1 88.5 | STAT3 inh-2 87.7 | NFkB inh STAT3ct 50.2 | STAT1 inh 2 26.4
CC(=O)c1cccc(NC(=O)Nc2ccc(C(=O)N3CCCC3)cc2)c1	none
COC(=O)c1ccc(COc2ccccc2[N+](=O)[O-])o1	none
CC(=O)CCn1cnc([N+](=O)[O-])n1	none
CCC(CC)=C(C#N)C(=O)NC1CCCCC1	none
Cn1c(SCc2ccc([N+](=O)[O-])cc2)nnc1-c1cccnc1	none
